Published values collected from several papers.
Lines come from different studies, so protocols differ.

SMILES | target or system | assay | test system | setting | quantity | value
N=c1c2c(-c3ccccc3)c(-c3ccccc3)n(Cc3ccccc3)c2ncn1[C@H]1CC[C@H](O)CC1 | – | – | male cynomolgus monkey, plasma | intravenous, 0.5 mg/kg, single dose | clearance | 0.6 mL/min/kg
Cc1cc(C)nc(Nc2ncc(C(=O)NCCc3c(C)[nH]c4ccccc34)cn2)c1 | – | metabolic stability | dog, liver microsomes | 1 µM | half-life | 10 min
Cc1nc2ccccc2n(-c2ccc([N+](=O)[O-])cc2[N+](=O)[O-])c1=O | WI-38 | cell growth or viability, MTT | – | 48 h | CC50 | 61.2 µM
CCC[C@@](N)(CO)CCc1ccc(OCCCCCC(C)C)cc1 | – | – | dog, plasma | intravenous, 0.25 mg/kg | C0 | 36 nM
O=C1Nc2c(C(F)(F)F)cccc2[C@@]1(c1ccc(O)cc1)c1ccc(OC(F)(F)F)cc1 | – | general toxicity | Sprague-Dawley rat | intravenous | MTD | 10 to 20 mg/kg
Cc1cc(NC2CCN(C(=O)OC3CCN(C(=O)/C=C/CN(C)C)C3)CC2)n2ncc(C(C)C)c2n1 (stereo not shown) | – | general toxicity | rat | oral, multiple doses, once daily | MTD | 6 mg/kg
O=c1c(O[C@@H]2O[C@H](CO)[C@@H](O)[C@H](O)[C@H]2O)c(-c2ccc(O)cc2)oc2cc(O)cc(O)c12 | WI-38 | cell growth or viability, WST-1 | – | – | IC50 | 113 µM
O=C(Nc1ncc([N+](=O)[O-])s1)c1ccccc1O | RPE | cell growth or viability | – | 48 h | CC50 | ≥ 30 µM
O=C1N=C(N2CCCCN2)S/C1=C\c1ccc(F)cc1OC(=O)N1CCCC1 | – | general toxicity | Sprague-Dawley rat | oral, multiple doses | NOAEL | 2000 mg/kg/day
C#C[C@]1(CO)O[C@@H](n2cnc3c(N)nc(F)nc32)C[C@@H]1O | – | general toxicity | rat | oral, multiple doses | NOAEL | ≥ 50 mg/kg/day
O=C(O)c1cn(Cc2ccc(F)cc2)c2ccccc12 | UDP-glucuronosyltransferase 1A10 (UGT1A10, Homo sapiens, UniProt Q9HAW8) | enzyme activity, substrate | – | – | Km | 38 µM
COc1c2ccoc2cc2oc(=O)ccc12 | WI-38 | cell growth or viability, WST-1 | – | 48 h | IC50 | 86.3 µM
O=[N+]([O-])c1ccc(Oc2cccc3cccnc23)c([N+](=O)[O-])c1 | WI-38 | cell growth or viability, MTT | – | 48 h | CC50 | 243 µM
